IC50 data for 22 compounds are collected here from ChEMBL document CHEMBL1138186, “Dynamic pharmacophore model optimization: identification of novel HIV-1 integrase inhibitors” (J Med Chem, 2006).

For assay [1], the target named is T1, Human immunodeficiency virus type 1 integrase (Human immunodeficiency virus 1, UniProt Q7ZJM1). As to the kind of experiment: Inhibition of 3'-processing activity of HIV1 integrase. In a few lines: (§1)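 Then 20 nM 5′-32P-labeled 21-mer oligonucleotide added for 1 h. Quenched with formamide loading dye. % inhibition from 19-mer (3′-processing) or strand transfer product fractions versus DNA-alone and DNA+IN controls. IC50 from log concentration versus % inhibition plot.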
T1 sequence (Q7ZJM1 whole entry): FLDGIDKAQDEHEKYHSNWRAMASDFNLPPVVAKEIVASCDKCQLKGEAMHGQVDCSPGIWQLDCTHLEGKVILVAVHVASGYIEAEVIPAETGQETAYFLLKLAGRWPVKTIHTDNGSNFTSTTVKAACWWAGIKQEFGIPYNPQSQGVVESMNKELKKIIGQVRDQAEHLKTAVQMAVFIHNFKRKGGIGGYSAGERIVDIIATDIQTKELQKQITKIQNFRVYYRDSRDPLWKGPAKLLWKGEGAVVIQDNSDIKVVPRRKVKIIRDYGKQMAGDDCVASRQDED

For assay [2], the target named is T1, Human immunodeficiency virus type 1 integrase. As to the kind of experiment: Inhibition of strand transfer activity of HIV1 integrase. Summed up: as §1

Some results are limits rather than exact numbers.

`COCCCNS(=O)(=O)c1ccc(Oc2cc(O)c3c(c2O)C(=O)c2ccccc2C3=O)cc1`: the results for the IC50 in assay [1] and in assay [2] were 100 µM and 23 µM, respectively.

`COc1ccc(C(=O)C2=C(O)C(=O)N(CCN3CCNCC3)C2c2ccccc2F)cc1` (centres undefined): the figures for the IC50 in assay [1] and in assay [2] were over 1000 µM and 630 µM, respectively.

As for `O=C(C1=C(O)C(=O)N(CCCN2CCOCC2)C1c1ccccc1F)c1ccc(F)cc1` (centres undefined), the IC50 in assay [1] and in assay [2] was over 1000 µM each time.

Take `COc1cccc2cc(-c3csc(Nc4cccc(O)c4)n3)c(=O)oc12`: the IC50 in assay [1] and in assay [2] was over 100 µM each time.

In the case of `O=C(O)CCC(=O)Nc1ccc(Cl)c(NC(=O)Cc2ccccc2)c1`, the IC50 in assay [1] and in assay [2] was over 100 µM throughout.

For `COc1ccc(C2C(C(=O)c3ccccc3)=C(O)C(=O)N2CCCO)cc1OC` (centres undefined), the IC50 in assay [1] and in assay [2] was over 100 µM each time.

In the case of `CN(C)CCCN1C(=O)C(O)=C(C(=O)c2cccs2)C1c1cccs1` (centres undefined), the IC50 in assay [1] and in assay [2] was over 100 µM in each case.

For `NCCCCCCNC(=O)c1c(O)oc2ccccc2c1=O`, the IC50 in assay [1] and in assay [2] was over 100 µM in each case.

Consider `O=C(NCCCO)c1ccc(CSc2nc(O)c3c4c(sc3n2)CCC4)cc1`, for which the IC50 in assay [1] and in assay [2] was over 100 µM throughout.

As to `O=C(O)CCC(=O)Nc1ccc(S(=O)(=O)Nc2ccc(F)cc2)cc1`, the IC50 in assay [1] and in assay [2] was over 100 µM throughout.

For `Cc1ccc(C(=O)C2=C(O)C(=O)N(CCN(C)C)C2c2ccccc2F)cc1` (centres undefined), the IC50 in assay [1] and in assay [2] was over 1000 µM in each case.

For `CCOC(=O)c1c(NC(=O)CC2Sc3ccc(C(F)(F)F)cc3NC2=O)sc2c1CCCC2` (centres undefined), the IC50 in assay [1] and in assay [2] was over 100 µM in each case.

`O=c1oc2c(CN(CCO)CCO)c(O)ccc2cc1-c1nc2ccccc2s1`: the IC50 (in general, the concentration at which inhibition is half-maximal) is 850 µM in assay [1] and 350 µM in assay [2].

For `CCOC(=O)C1=C(O)/C(=C\c2ccc(CNC(=O)C(=O)Nc3ccccc3)o2)N=C1C`, the figures for the IC50 in assay [1] and in assay [2] were over 100 µM and 40 µM, respectively.

Take `COc1cc(C(c2c[nH]c3ccccc23)c2c[nH]c3ccccc23)ccc1OCC(=O)O`: the IC50 in assay [1] and in assay [2] was over 100 µM each time.

Consider `Oc1ccc(C(c2c[nH]c3ccccc23)c2c[nH]c3ccccc23)cc1O`, for which the IC50 in assay [1] amounted to 53 µM; in assay [2] it was 10 µM.

For `COc1ccc(C2C(C(=O)c3ccco3)=C(O)C(=O)N2CCN2CCOCC2)c(OC)c1` (centres undefined), the results for the IC50 in assay [1] and in assay [2] were over 1000 µM and 395 µM, respectively.

Turning to `CCN(CC)CCN1C(=O)C(O)=C(C(=O)c2ccccc2)C1c1ccc(OC)cc1OC` (centres undefined), the IC50 in assay [1] and in assay [2] was over 1000 µM throughout.

As for `COc1ccc(C2C(C(=O)c3ccc(F)cc3)=C(O)C(=O)N2CCN(C)C)cc1OC` (centres undefined), the IC50 in assay [1] and in assay [2] was over 1000 µM each time.

Turning to `COC(=O)c1c(NC(=O)CC2Nc3ccccc3NC2=O)sc2c1CCCC2` (centres undefined), the IC50 in assay [1] and in assay [2] was over 100 µM in each case.

On to `CCOC(=O)c1c(NC(=O)c2cc3ccccc3oc2=O)sc(C(N)=O)c1C`, for which the figures for the IC50 in assay [1] and in assay [2] were 90 µM and 56 µM, respectively.

For `NCCCNc1ccc2c3c(nn2CCNCCO)-c2c(O)ccc(O)c2C(=O)c13` [PIROXANTRONE], the IC50 was 18 µM in assay [1] and 9 µM in assay [2].
